From ChEMBL document CHEMBL3390837, “Bridged tetrahydroisoquinolines as selective NADPH oxidase 2 (Nox2) inhibitors” (Medchemcomm, 2013)
The source made the active and inactive calls. The rule behind the calls is not given here.

Tests used:
[1] = target: Xanthine dehydrogenase/oxidase (Bos taurus, UniProt P80457); test: Inhibition of bovine milk xanthine oxidase assessed as hypoxanthine-stimulated ROS generation by measuring H2O2 production at 25 to 50 uM by fluorescence assay; conditions: cattle
Chain of Xanthine dehydrogenase/oxidase (P80457 whole entry): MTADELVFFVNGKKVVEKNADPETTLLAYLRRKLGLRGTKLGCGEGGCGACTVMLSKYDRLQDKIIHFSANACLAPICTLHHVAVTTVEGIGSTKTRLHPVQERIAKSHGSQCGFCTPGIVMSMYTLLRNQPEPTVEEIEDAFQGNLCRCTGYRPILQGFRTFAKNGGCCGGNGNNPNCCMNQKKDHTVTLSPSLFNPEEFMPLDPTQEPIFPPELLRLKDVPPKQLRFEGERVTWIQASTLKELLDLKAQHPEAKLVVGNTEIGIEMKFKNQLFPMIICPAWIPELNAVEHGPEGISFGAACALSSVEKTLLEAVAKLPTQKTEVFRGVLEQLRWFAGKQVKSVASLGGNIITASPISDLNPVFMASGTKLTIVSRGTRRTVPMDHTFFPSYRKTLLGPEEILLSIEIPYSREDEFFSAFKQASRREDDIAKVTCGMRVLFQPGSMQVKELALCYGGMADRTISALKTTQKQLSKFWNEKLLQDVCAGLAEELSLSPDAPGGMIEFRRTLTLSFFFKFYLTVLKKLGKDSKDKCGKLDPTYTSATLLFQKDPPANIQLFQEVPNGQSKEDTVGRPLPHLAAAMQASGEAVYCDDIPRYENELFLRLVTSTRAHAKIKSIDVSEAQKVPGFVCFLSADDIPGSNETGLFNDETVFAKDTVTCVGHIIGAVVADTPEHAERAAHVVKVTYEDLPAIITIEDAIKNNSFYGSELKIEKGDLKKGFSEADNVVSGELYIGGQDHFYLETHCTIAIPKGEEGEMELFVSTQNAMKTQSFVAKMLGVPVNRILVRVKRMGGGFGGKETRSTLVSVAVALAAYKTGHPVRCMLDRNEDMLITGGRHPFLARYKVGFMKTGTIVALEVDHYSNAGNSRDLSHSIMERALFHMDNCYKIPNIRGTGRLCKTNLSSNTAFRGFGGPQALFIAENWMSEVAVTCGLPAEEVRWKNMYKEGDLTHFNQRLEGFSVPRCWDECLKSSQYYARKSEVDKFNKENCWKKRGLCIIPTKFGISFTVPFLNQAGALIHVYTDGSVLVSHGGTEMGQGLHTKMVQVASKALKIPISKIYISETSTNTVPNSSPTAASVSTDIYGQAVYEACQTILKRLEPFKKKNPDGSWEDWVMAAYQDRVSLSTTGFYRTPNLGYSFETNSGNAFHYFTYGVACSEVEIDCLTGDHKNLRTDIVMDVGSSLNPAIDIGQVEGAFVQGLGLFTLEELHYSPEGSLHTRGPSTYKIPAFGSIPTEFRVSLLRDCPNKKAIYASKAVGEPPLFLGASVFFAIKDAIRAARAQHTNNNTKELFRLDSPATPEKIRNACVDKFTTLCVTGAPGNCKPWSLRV

NADPH oxidase 2 [2] = target: T1, NADPH oxidase 2 (Homo sapiens, UniProt P04839); test: Inhibition of full length human NOX2 transfected in COS 22 cells assessed as inhibition of Phorbol 12-myristate 13-acetate-stimulated ROS generation by measuring H2O2 production by fluorescence assay in presence of superoxide dismutase; type: cell-based; conditions: read-out: IC50
T1 sequence (P04839 whole entry): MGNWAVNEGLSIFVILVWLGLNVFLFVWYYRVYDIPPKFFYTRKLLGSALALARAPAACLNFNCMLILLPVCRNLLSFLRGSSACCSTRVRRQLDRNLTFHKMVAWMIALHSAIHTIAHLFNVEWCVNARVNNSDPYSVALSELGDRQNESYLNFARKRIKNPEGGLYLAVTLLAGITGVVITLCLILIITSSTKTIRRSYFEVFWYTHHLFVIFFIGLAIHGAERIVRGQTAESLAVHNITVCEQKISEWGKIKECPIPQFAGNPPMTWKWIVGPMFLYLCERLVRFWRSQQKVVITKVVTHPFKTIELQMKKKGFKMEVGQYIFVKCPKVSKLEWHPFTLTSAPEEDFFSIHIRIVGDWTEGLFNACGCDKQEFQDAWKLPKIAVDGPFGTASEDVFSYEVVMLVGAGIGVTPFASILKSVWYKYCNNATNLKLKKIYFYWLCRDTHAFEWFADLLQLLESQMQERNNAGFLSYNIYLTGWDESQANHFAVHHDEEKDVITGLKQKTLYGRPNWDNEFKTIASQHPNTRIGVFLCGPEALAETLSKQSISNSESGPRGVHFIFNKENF
Procedure, shortened: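 Intact COS-Nox2 cells in Hepes pH 7.4 buffer with 0.1 mM Amplex Red, 0.32 U/ml HRP and 150 U/mL SOD, drug 15 min at 37 °C; started with 5 µM PMA; fluorescence monitored 1 h at 37 °C; rate as RFU/min minus unstimulated cells; % of vehicle control.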

NADPH oxidase 1 = target: T2, NADPH oxidase 1 (Homo sapiens, UniProt Q9Y5S8); test: Inhibition of full length human NOX1 transfected in COS 22 cells assessed as inhibition of constitutive ROS generation by chemiluminescence assay; conditions: read-out: IC50
T2 sequence (Q9Y5S8 whole entry): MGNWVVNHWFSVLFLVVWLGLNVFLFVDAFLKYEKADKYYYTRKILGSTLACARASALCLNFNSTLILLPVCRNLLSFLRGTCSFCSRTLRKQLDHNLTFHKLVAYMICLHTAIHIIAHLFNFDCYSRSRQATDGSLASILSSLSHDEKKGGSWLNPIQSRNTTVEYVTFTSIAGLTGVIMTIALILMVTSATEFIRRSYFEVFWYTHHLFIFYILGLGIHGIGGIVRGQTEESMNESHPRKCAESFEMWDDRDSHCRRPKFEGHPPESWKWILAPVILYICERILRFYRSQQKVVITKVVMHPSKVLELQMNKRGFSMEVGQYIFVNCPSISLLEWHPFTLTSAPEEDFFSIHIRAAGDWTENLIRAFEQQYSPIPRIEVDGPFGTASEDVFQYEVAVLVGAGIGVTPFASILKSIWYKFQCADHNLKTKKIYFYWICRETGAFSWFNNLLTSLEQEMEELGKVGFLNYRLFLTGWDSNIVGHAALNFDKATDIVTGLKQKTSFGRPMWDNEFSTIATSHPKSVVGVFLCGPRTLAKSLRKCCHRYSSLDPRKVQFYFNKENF

NADPH oxidase 4 = target: T3, NADPH oxidase 4 (Homo sapiens, UniProt Q9NPH5); test: Inhibition of full length human NOX4 transfected in COS 22 cells assessed as inhibition of ROS generation by measuring H2O2 production by fluorescence assay; conditions: read-out: IC50
T3 sequence (Q9NPH5 whole entry): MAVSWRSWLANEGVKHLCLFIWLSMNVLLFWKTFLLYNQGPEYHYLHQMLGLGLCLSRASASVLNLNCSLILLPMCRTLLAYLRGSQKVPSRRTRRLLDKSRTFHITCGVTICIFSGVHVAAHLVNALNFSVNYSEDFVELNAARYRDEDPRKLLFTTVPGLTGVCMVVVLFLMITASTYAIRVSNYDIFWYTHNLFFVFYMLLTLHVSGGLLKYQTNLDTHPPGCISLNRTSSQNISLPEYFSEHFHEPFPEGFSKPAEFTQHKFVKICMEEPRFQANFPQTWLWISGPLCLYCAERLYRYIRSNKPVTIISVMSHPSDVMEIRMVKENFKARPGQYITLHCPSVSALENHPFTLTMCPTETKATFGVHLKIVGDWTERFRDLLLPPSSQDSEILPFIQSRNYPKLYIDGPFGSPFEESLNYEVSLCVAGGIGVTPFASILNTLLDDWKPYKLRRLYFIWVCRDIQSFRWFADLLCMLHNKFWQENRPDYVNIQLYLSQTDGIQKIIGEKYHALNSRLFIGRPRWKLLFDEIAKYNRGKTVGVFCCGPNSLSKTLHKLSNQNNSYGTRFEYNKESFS

NADPH oxidase 2 [3] = target: T1, NADPH oxidase 2; test: Inhibition of full length human NOX2 transfected in COS 22 cells assessed as inhibition of Phorbol 12-myristate 13-acetate-stimulated ROS generation by chemiluminescence assay; type: cell-based; conditions: read-out: IC50
Procedure, shortened: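 COS-Nox2 (COS-7 stably expressing human p22phox, Nox2, p47phox, p67phox) plated in OPTIMEM at 2.5 x 10³ cells/well; 10 min at 37 °C in PBS with L-012, then stimulated with 5 µM PMA; luminescence followed over time; superoxide specificity checked with SOD 150 U/mL. IC50 by three-parameter non-linear fit, Hill slope 1, top/bottom fixed 100/0.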

[4] = target: T4, NADPH oxidase 2 (Homo sapiens) (UniProt P04839); test: Inhibition of full length human NOX2 transfected in COS 22 cells assessed as inhibition of lithium dodecyl sulphate-stimulated ROS generation at 6.3 uM preincubated for 15 mins followed by lithium dodecyl sulphate challenge by cell-free assay in presence of NADPH
T4 sequence (whole entry): T1 sequence (P04839 whole entry)
Procedure, shortened: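 COS-Nox2 lysate (freeze/thaw ×5, needle passage, 1000 × g spin, kept near 0 °C) at 5 × 10⁵ cell equivalents/well in 65 mM sodium phosphate pH 7.0 with 1 mM EGTA, 10 µM FAD, 1 mM MgCl₂, 2 mM NaN₃, 0.2 mM cytochrome c; superoxide from initial 10-min linear rate of SOD-inhibitable cytochrome c reduction at 550 nm (21.1 mM⁻¹ cm⁻¹).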

[5] = Cytotoxicity against african green monkey COS7 cells expressing human p22phox assessed as cell viability at 25 to 50 uM after 15 mins by luminogenic assay; type: cell-based; conditions: chlorocebus aethiops, cos-7, 0.25 h
Procedure, shortened: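 COS-22 cells plated at 2.5 x 10³ cells/well in OPTIMEM, exposed 15 min to compounds at various concentrations; dead-cell protease release read with luminogenic AAF peptide substrate, signal before and after digitonin used to derive % dead; reported as % live cells (100 − % dead) per well.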

C=C(C)C[C@@H]1N[C@H]2CC(C)(C)[C@@H]1c1c(Br)cccc12 (racemic)
inhibition (INH) [1]: Not Active
IC50 (NADPH oxidase 2 [2]): 40 µM
IC50 (NADPH oxidase 1): 31 µM
IC50 (NADPH oxidase 4): > 100 µM
IC50 (NADPH oxidase 2 [3]): 46 µM
inhibition [4]: Active
Activity [5]: Non-toxic
